Here are results for 167 variants from the RNAGym collection of RNA variant scans (doi:10.1126/science.aae0568).

The chains are these.
B1: tRNA (parent)
chain: GUUCCGUUGGCGUAAUGGUAACGCGUCUCCCUCCUAAGGAGAAGACUGCGGGUUCGAGUCCCGUACGGAACG

Fewer inactive variants are shown than the library holds.

Variants of B1 are the subject of this data set. Description: yeast fitness relative to wild type (ratio to wild type); higher = fitter; tRNA-Arg(CCU), competitive growth, 37 C, YPD. Summed up:
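For this measurement, the tRNA-Arg(CCU) gene was varied by chemical synthesis at a 3% per-site mutation rate across 69 sites, and each variant was placed at the native genomic locus in Saccharomyces cerevisiae. The pooled strains went through a 24-hour competition in YPD at 37°C in six parallel replicates, with amplicons from start and end populations read by 100-nucleotide paired-end sequencing. Darwinian fitness relative to wild type followed from the change in each genotype's frequency. Genotypes needed ≥ 100 starting reads, and estimates < 0.5 were set to 0.5.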
With G9C A21G C34G, the yeast fitness is no more than 0.5. Regarding G10A A15C A37C C62A, the yeast fitness was determined as 0.636. Next, G10A A15G C27U A42C G50C: no more than 0.5; G10A C29A C34G A43C C60G: 0.663. Turning to G9A U28C A36G, the yeast fitness is 0.683. Next, G10A A21C C34U: no more than 0.5.

For G10A C66U, the yeast fitness turned out to be 0.635.

As for G10A C62U, the yeast fitness was found to be 0.843. In the case of G9C A20C U47C C66A, the yeast fitness amounted to 0.543. Next, G10A C29U A57C: no more than 0.5; G10A U35C G56A: no more than 0.5; G9A G50C: 0.947.

Consider G10A C24G G56A, for which the yeast fitness was no more than 0.5. On to G10A C29A A42U U64C, for which the yeast fitness is 0.529. Next, G9C C24U U26G A42U G52U: no more than 0.5; G9A G12C A65G G67C A69G: no more than 0.5; G9C U54C U59C A69G: no more than 0.5. Next, G9C G44C: 0.65; G10A C27U G67C: 0.627.

Turning to G9C C29A, the yeast fitness came to 0.601. G10A U16A A65G: the yeast fitness amounted to 0.542. Then G9A G10A C24A G44A, with no more than 0.5; and G9C G48C, with 0.695; and G10A G23A, with 0.534.

Take G9A U19G U59C C62G A65U: the yeast fitness was no more than 0.5. Then G9A G12C C31A C33G A43C A69U A70C, with no more than 0.5; and G10A U64C, with 0.793.

For G9A C31A U47C G67A, the yeast fitness was no more than 0.5. Next, G10A A21C C24A C66A: no more than 0.5; G9A G25A A43G A65U: no more than 0.5. Then G10A A15C A70U, with no more than 0.5; and G9C G12A U35G, with no more than 0.5; and G9C G56C, with 0.514. G10C A15G U35A G44A: the yeast fitness stood at 0.589.

In the case of G9C U19C C31A, the yeast fitness is no more than 0.5. Next, G9A G56A: 1; G10A G63C C66U: no more than 0.5. Next, G10A C30G A65G: no more than 0.5. Next, G9C G23A: 0.544; G10A A15U G51A A65U: 0.603. On to G10A A43U C60U, for which the yeast fitness was no more than 0.5. On to G10A C22G G25C, for which the yeast fitness is no more than 0.5. Next, G9A G25C: 0.931; G9C A15G C30U C46A U54A A57G: no more than 0.5. Then G9C A21G A42G, with no more than 0.5. Next, G10A U16A: 0.708; G10A U16C: 0.777. Take G9A U16C A21G A42G: the yeast fitness was no more than 0.5. Then G10A C11A C29A A45C A69U, with no more than 0.5; and G9A U19C C22A, with 0.606; and G10A C49A, with 0.521. Next, G9C U16C A69C: 0.562; G9C G17C C27G U35A C49A A69U: 0.536. Consider G10A G18C A20U C30A, for which the yeast fitness was no more than 0.5. Then G10A C11G A20G C55G, with no more than 0.5; and G10A G17A U19A C29U C49G, with no more than 0.5; and G9C A21G G44C U47C A70U, with no more than 0.5.

As to G10A A15G, the yeast fitness was 0.782. Then G9A C34A G58A, with 0.667; and G10A U19A A42G, with no more than 0.5. Next, G10A C11U A20G A40G C55G: no more than 0.5.

Consider G10A A20C C61A C62U G63U C66A, for which the yeast fitness came out at 0.646. As to G10C A15G, the yeast fitness worked out at 0.786. Then G9C U13C C27A U54A C60U, with no more than 0.5; and G10A U28A, with 0.633.

With G10A G23C C33G C55G, the yeast fitness is no more than 0.5. Next, G10A C27U C34G A37U G41C G48A: 0.573. Next, G9A U26A: 0.837; G9C U16A C24U C30U C62U: no more than 0.5.

As for G9C G44A C60G, the yeast fitness is no more than 0.5.

On to G10A A57G G68C, for which the yeast fitness was no more than 0.5. Consider G9C A40U G41A, for which the yeast fitness was no more than 0.5. Then G9C A14U A21C C61A, with 0.81; and G9C A15C U16C C34G C66A A69C, with no more than 0.5; and G9C A14C U19G A42U, with no more than 0.5. G9C A14C A69U: the yeast fitness is no more than 0.5.

Regarding G9A U16A A42C U53C C62A, the yeast fitness was no more than 0.5. For G9A G18A A21C C29U G58C C66G, the yeast fitness was no more than 0.5.

Regarding G9C C22G G50A, the yeast fitness was no more than 0.5. Consider G10A A40U G52C C62A A65C A70U, for which the yeast fitness stood at 0.655. As to G9C G10A G12C G25C G52C, the yeast fitness was no more than 0.5. Then G9C C30G A57U C60G, with 0.533; and G10A C60G C61G, with 0.528; and G10A A42C A43C A70U, with no more than 0.5.

For the variant G9A C46A C55U, the yeast fitness is 0.543. As to G10A U19C G41C, the yeast fitness came to 0.532. On to G9U C22U, for which the yeast fitness was found to be 0.715. In the case of G9C C46U G63A, the yeast fitness was 0.69.

With G10A C33U, the yeast fitness came out at 0.592. Next, G9C G50C U53G G67C: 0.68; G9A U54C: 0.841; G10A C33G A70U: no more than 0.5.

Take G10A C24A A43C C61U: the yeast fitness was no more than 0.5. Turning to G9A G39A A45G G50A, the yeast fitness was no more than 0.5.

As for G9C A15U U16C A36U, the yeast fitness is no more than 0.5. Next, G10A C29G C33U G50A: 0.535; G9C A14C A15U G23A C34A G52C: no more than 0.5; G10A C29U C30G C34A U53C: no more than 0.5. Next, G10C A15U C29G U35A A36C A65G C66G: no more than 0.5; G10A U16A A21C: 1. As for G10A U53A A65G, the yeast fitness is no more than 0.5. Turning to G9A U26G C30A, the yeast fitness came to 0.636. Turning to G9C C27G G44A A57G, the yeast fitness was found to be 0.691. Next, G9C A40G A42G A57U C62G C66U: 0.565; G10C A14U U19A C22U C49U C66U: no more than 0.5; G10A U35G A43G C46U A69U: no more than 0.5. Next, G9A C34U C46A C62U: 0.546; G10C A14C C24A C31G: no more than 0.5. Then G9C U16G A20G, with 0.803; and G9C A15G C49A, with 0.601.

For G10A U19A G41C, the yeast fitness was no more than 0.5.

G9C C27A C33A G63A A70G: the yeast fitness is no more than 0.5.

Take G10A A36C: the yeast fitness was no more than 0.5.

As to G10A A36G, the yeast fitness came out at 0.664. Consider G9A C55G A69C, for which the yeast fitness was determined as 0.611. For the variant G9C G10C U47A G68C, the yeast fitness is no more than 0.5.

With G9A U13A C24A A45C, the yeast fitness is no more than 0.5. Next, G9C U13A G25A A40C A57C C61G G67A: no more than 0.5; G9A G44A C46U A69C: 0.787. Next, G10A U16A C49A G50A G68C: no more than 0.5.

As to G10A A14C G17A C22G C24G C30A, the yeast fitness is 0.775. As to G10A G38A A57G, the yeast fitness was no more than 0.5. Next, G10A C55U C61A: no more than 0.5; G9A U53G: 0.661. Next, G9C G12C C33U U35A: no more than 0.5; G10A G18A C46A A65U: no more than 0.5.

G9A C30U C33A A36U A43U U54C G56A: the yeast fitness was 0.626.

Consider G9C G39C A45C, for which the yeast fitness is no more than 0.5. For the variant G9C A15C C34G C66A A69C, the yeast fitness is no more than 0.5. With G9C C27U A36G A42U, the yeast fitness was determined as 0.76.

Regarding G9C C62G, the yeast fitness was found to be 0.608. In the case of G9C C62A, the yeast fitness came to 0.576.

On to G10A A15C G25A C66U, for which the yeast fitness came out at 0.543.

Regarding G9C G63A, the yeast fitness is 0.72. Take G9C A43G: the yeast fitness turned out to be 0.706. As to G9C A42C C49G U53A, the yeast fitness was no more than 0.5. In the case of G10A G17C C30G C33G C61A, the yeast fitness turned out to be 0.556. With G9C C24G C49U A65C, the yeast fitness is no more than 0.5. Then G10A G56A C60U, with no more than 0.5. Turning to G9A C31U C60U A65G, the yeast fitness is no more than 0.5. For G10A C34U, the yeast fitness is no more than 0.5. Then G9A C31A U47A, with no more than 0.5; and G9C G12C C31A A40U, with no more than 0.5; and G9A G17A C22G A40G G41C, with no more than 0.5. Then G10C A20G C24U G38C G56C C66U, with no more than 0.5; and G10A C24G C33G A45U G68C, with no more than 0.5; and G9A C61U, with 0.949.

As for G9C A20U C27G A42C C49U A65C, the yeast fitness is no more than 0.5. Next, G10A G17A: 0.556; G10A G17C: 0.549; G9C C22G C33G G63C: no more than 0.5. Next, G10A A42C A43C C66A: no more than 0.5. Take G9C U28C A42U: the yeast fitness was determined as 0.647.

Turning to G9U G18A C46A C49G, the yeast fitness was determined as 0.552. Turning to G9C C29U C49A C61U, the yeast fitness is no more than 0.5. With G9C G12A A57C, the yeast fitness amounted to 0.541. Turning to G10A U13A C24A, the yeast fitness amounted to 0.582. Then G10A C11A C29A, with 0.627; and G10A G12A U53A, with no more than 0.5; and G9C U13A G25A A40C A57C G58A C61A G67A, with no more than 0.5.

Turning to G10A G18A A42C C61A, the yeast fitness came to 0.858. On to G9A G44C C66U, for which the yeast fitness turned out to be 0.552. Next, G10A C27G U28G C34U C46G: 0.576; G9C G25C C66U A70C: 0.55; G10A C11A G38A G52C C61A: no more than 0.5. In the case of G9C C24A C34A C46G, the yeast fitness was no more than 0.5. Next, G9C C11U G18C C31A A57G: no more than 0.5.
